In ChEMBL document CHEMBL1944582, “Pyrazolopyridine Inhibitors of B-Raf(V600E). Part 1: The Development of Selective, Orally Bioavailable, and Efficacious Inhibitors” (ACS Med Chem Lett, 2011):
Converted amounts (≈) assume the structure as drawn.

Experiments:
[1] = AUC in CD-1 mouse at 100 mg/kg, po; format: ADME, organism-based; design: dose 100 mg/kg, route oral; details: plasma
Procedure, shortened: (§1)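 Single oral dose given to mice as a solution in 40% PEG400/10% ethanol/50% water, at 30 mg/kg or 100 mg/kg. Exposure is reported as AUC in μg h/mL.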

[2] = Oral bioavailability in CD-1 mouse at 100 mg/kg as a solution in 40%PEG400/10%ethanol/50% water; format: ADME, organism-based; details: in vivo
[3] = Plasma protein binding in CD-1 mouse; format: ADME, cell-free; details: read-out: PPB (converted)
[4] = Aqueous solubility of the compound in phosphate buffer at pH 6.5 after 24 hrs by HPLC analysis; format: physicochemical
[5] = Aqueous solubility of the compound in phosphate buffer at pH 7.4 after 24 hrs by HPLC analysis; format: physicochemical
[6] = Oral bioavailability in CD-1 mouse at 2.5 to 80 mg/kg as formulation of 25% SDD; format: ADME, organism-based; details: in vivo
Procedure, shortened: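 Oral bridging PK in mice used a 25% amorphous spray-dried dispersion on HPMCAS polymer at 2.5, 10, 40 and 80 mg/kg. Bioavailability (F) was derived per dose. The earlier solution vehicle was 40% PEG400/10% ethanol/50% water, with select intravenous dosing.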

COLO 205 [7] = assay: Cytotoxicity against human COLO205 cells after 4 days by CellTiter-Glo assay; format: functional, cell-based; details: COLO 205, 96 h
[8] = Inhibition of CYP450 at 25 uM; format: ADME
[9] = target: Voltage-gated inwardly rectifying potassium channel KCNH2 (Homo sapiens, UniProt Q12809); assay: Inhibition of human Erg at 100 uM
Salmonella typhimurium = assay: Induction of mutagenesis in Salmonella Typhimurium by Ames test; format: toxicity, organism-based; details: salmonella enterica subsp. enterica serovar typhimurium
COLO 205 [10] = assay: Antitumor activity against human COLO205 cells xenografted in po dosed mouse assessed as tumor growth inhibition administered QD for 20 days; format: functional; details: COLO 205, po, 480 h
Procedure, shortened: (§2)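 Mice with established Colo205 xenografts received the spray-dried dispersion orally at ascending doses once daily for 17 or 20 days. Tumor growth inhibition is expressed as percent of vehicle control, and ED50 and ED90 are given in mg/kg.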

[11] = target: T1, Serine/threonine-protein kinase B-raf (Homo sapiens, UniProt P15056, V600E); assay: Inhibition of B-Raf V600E mutant-mediated Erk phosphorylation in human MALME-3M cells after 1 hr by fluorescence analysis; format: cell-based
Procedure, shortened: (§3)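 Cells were not stimulated, and inhibition was read against their basal ERK phosphorylation. This was the mechanistic cellular assay, run in both Malme-3M and A375 lines.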

[12] = target: T1, Serine/threonine-protein kinase B-raf; assay: Inhibition of B-Raf V600E mutant-mediated Erk phosphorylation in human A375 cells after 1 hr by fluorescence analysis; format: cell-based, A-375; procedure, shortened: as §3
[13] = AUC in CD-1 mouse at 30 mg/kg, po; format: ADME, organism-based; design: dose 30 mg/kg, route oral; details: plasma; procedure, shortened: as §1
[14] = Oral bioavailability in CD-1 mouse at 30 mg/kg as a solution in 40% PEG400/10%ethanol/50% water; format: ADME, organism-based; details: in vivo
Mus musculus [15] = assay: Toxicity in human COLO205 cells xenografted mouse assessed as change in body weight at 125 mg/kg, po administered QD for 20 days; details: in vivo, 480 h
Mus musculus [16] = assay: Toxicity in human COLO205 cells xenografted mouse assessed as change in body weight at 100 mg/kg, po administered QD for 17 days; details: in vivo, 408 h
[17] = Clearance in CD-1 mouse; format: ADME, organism-based; details: in vivo
Procedure, shortened: (§4)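 Some compounds were also given intravenously to mice. Clearance is reported in mL/min/kg and volume of distribution in L/kg.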

[18] = Volume of distribution in CD-1 mouse; format: ADME, organism-based; details: in vivo; procedure, shortened: as §4
[19] = Oral bioavailability in CD-1 mouse at 10 mg/kg as formulation of 25% SDD; format: ADME, organism-based; details: in vivo
Procedure, shortened: (§5)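 Oral dosing in mice used a 25% amorphous spray-dried dispersion on HPMCAS polymer, given at 10, 30, 60 and 100 mg/kg. Oral bioavailability (F) was determined at each dose.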

[20] = Oral bioavailability in CD-1 mouse at 60 mg/kg as formulation of 25% SDD; format: ADME, organism-based; details: in vivo; procedure, shortened: as §5
COLO 205 [21] = assay: Antitumor activity against human COLO205 cells xenografted in po dosed mouse assessed as tumor growth inhibition administered QD for 17 days; format: functional; details: COLO 205, po, 408 h; procedure, shortened: as §2
[22] = Oral bioavailability in CD-1 mouse at 30 mg/kg as formulation of 25% SDD; format: ADME, organism-based; details: in vivo; procedure, shortened: as §5
[23] = Oral bioavailability in CD-1 mouse at 100 mg/kg as formulation of 25% SDD; format: ADME, organism-based; details: in vivo; procedure, shortened: as §5
[24] = target: T1, Serine/threonine-protein kinase B-raf; assay: Inhibition of full length human B-Raf V600E mutant expressed in baculovirus infected insect cells assessed as [gamma-33P]incorporation into MEK after 60 mins by scintillation counting

T1 sequence (P15056 2-766 V600E limits assumed): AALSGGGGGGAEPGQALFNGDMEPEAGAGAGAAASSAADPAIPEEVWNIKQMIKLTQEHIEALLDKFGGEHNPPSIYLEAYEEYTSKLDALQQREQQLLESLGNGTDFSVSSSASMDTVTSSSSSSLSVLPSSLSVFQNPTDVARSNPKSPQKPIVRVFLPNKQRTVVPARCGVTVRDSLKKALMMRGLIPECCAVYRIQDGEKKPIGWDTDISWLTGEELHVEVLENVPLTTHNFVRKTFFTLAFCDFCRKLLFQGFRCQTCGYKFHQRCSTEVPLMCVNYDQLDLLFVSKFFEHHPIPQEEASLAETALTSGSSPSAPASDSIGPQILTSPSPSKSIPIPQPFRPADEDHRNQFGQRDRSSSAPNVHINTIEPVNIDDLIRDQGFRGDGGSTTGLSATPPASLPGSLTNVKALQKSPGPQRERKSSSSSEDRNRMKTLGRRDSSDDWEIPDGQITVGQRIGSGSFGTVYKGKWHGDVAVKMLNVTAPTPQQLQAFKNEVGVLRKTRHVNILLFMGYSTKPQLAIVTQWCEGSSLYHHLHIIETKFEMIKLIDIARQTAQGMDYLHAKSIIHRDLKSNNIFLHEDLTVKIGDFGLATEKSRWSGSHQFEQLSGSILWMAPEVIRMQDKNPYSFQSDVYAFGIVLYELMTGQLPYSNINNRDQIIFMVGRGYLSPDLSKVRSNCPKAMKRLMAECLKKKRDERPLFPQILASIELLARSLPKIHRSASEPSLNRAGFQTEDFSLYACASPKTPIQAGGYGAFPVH
Sequence of Voltage-gated inwardly rectifying potassium channel KCNH2 (Q12809 whole entry): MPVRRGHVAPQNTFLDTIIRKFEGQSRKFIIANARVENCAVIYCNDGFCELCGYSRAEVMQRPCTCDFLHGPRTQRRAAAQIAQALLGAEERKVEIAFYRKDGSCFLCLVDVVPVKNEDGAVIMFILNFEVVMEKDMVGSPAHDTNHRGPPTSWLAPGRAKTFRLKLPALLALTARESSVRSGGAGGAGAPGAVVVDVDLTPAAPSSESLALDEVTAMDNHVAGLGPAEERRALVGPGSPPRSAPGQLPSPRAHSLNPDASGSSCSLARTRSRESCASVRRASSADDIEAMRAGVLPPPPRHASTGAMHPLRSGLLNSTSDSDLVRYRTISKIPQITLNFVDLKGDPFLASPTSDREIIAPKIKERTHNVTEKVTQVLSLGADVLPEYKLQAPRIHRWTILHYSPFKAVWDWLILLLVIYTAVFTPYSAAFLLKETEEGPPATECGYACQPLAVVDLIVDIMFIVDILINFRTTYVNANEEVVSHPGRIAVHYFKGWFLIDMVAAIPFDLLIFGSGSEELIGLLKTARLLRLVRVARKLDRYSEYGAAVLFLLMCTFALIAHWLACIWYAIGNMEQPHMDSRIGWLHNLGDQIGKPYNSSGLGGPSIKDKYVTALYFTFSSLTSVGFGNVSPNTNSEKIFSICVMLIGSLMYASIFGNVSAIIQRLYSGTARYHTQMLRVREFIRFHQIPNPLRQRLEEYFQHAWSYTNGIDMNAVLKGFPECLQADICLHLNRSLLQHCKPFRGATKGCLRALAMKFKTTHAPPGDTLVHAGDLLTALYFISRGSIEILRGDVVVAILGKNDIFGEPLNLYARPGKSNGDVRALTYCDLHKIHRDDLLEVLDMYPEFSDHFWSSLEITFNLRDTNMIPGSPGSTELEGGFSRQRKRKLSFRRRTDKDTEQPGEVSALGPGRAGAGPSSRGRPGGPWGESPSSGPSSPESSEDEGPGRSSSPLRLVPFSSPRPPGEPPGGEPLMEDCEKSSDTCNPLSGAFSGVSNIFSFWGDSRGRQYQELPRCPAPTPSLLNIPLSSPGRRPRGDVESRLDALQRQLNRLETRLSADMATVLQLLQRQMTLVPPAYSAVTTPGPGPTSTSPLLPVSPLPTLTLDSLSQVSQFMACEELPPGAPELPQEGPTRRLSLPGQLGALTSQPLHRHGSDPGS

SMILES | fraction unbound [3] | solubility at 24 h [4] [µg/mL] | solubility at 24 h [5] [µg/mL] | IC50 [11] [µM] | IC50 [12] [µM] | AUC [13] [µg·h/mL] | bioavailability [14] [%] | clearance [17] [L/h/kg] | Vd [18] [L/kg] | IC50 [24] [µM] | other results
CCCS(=O)(=O)Nc1ccc(F)c(C(=O)Nc2cnc3[nH]nc(OC)c3c2)c1F | 0.026 | 4 (≈ 9.4 µM) | 9 (≈ 21.2 µM) | 0.019 | 0.15 | 190 | 48 | – | – | – | AUC [1]: 664 µg·h/mL; bioavailability [2]: 51%; bioavailability [6]: 19%; EC50 (COLO 205 [7]): 0.08 µM; inhibition (INH) [8]: Not Active; inhibition (INH) [9]: Not Active; Activity (Salmonella typhimurium): Non-toxic; ED50 (COLO 205 [10]): 20 mg/kg; ED90 (COLO 205 [10]): 80 mg/kg; Activity (Mus musculus [15]): Non-toxic; Activity (Mus musculus [16]): Non-toxic
CCCS(=O)(=O)Nc1ccc(Cl)c(C(=O)Nc2cnc3[nH]nc(OC)c3c2)c1F | 0.009 | < 1 | 2 (≈ 4.53 µM) | 0.02 | 0.24 | 1080 | 53 | 0.06 | 0.11 | 0.0017 | AUC [1]: 50.7 µg·h/mL; bioavailability [2]: 1.2%; bioavailability [19]: 53%; bioavailability [20]: 19%; EC50 (COLO 205 [7]): 0.07 µM; inhibition (INH) [8]: Not Active; inhibition (INH) [9]: Not Active; Activity (Salmonella typhimurium): Non-toxic; ED50 (COLO 205 [21]): 11 mg/kg; ED90 (COLO 205 [21]): 50 mg/kg; bioavailability [22]: 28%; bioavailability [23]: 13%; Activity (Mus musculus [15]): Non-toxic; Activity (Mus musculus [16]): Non-toxic
CCCS(=O)(=O)Nc1ccc(F)c(C(=O)Nc2cnc3[nH]ccc3c2)c1F | 0.021 | 1 (≈ 2.54 µM) | 4 (≈ 10.1 µM) | 0.094 | 0.29 | 200 | 76 | 0.114 | 0.2 | 0.038 | –
CCCS(=O)(=O)Nc1ccc(F)c(C(=O)Nc2cnc3[nH]ncc3c2)c1F | 0.129 | 80 (≈ 202 µM) | 150 (≈ 379 µM) | 0.062 | 0.43 | 40 | 100 | 0.9 | 0.68 | 0.017 | –
CCCS(=O)(=O)Nc1ccc(F)c(C(=O)Nc2cnc3[nH]nc(Br)c3c2)c1F | 0.016 | 1 (≈ 2.11 µM) | 3 (≈ 6.33 µM) | 0.044 | 0.26 | 52.5 | – | – | – | 0.004 | –
CCCS(=O)(=O)Nc1ccc(F)c(C(=O)Nc2cnc3[nH]nc(C)c3c2)c1F | 0.101 | 380 (≈ 928 µM) | 740 (≈ 1810 µM) | 0.086 | 0.83 | 18.3 | – | – | – | 0.012 | –
CCCS(=O)(=O)Nc1ccc(F)c(C(=O)Nc2cnc3[nH]cc(Br)c3c2)c1F | 0.006 | < 1 | < 1 | 0.039 | 0.19 | 49 | 71 | 0.432 | 0.24 | 0.0034 | –
CCCS(=O)(=O)Nc1ccc(F)c(C(=O)Nc2cccnc2)c1F | – | – | – | 6.7 | > 3 | – | – | – | – | 3.9 | –
CCCS(=O)(=O)Nc1ccc(F)c(C(=O)Nc2ccc(N)nc2)c1F | – | – | – | 2.4 | > 3 | – | – | – | – | 0.92 | –
CCCS(=O)(=O)Nc1ccc(F)c(C(=O)Nc2cnc(N)c(Br)c2)c1F | – | – | – | 0.31 | 1.2 | – | – | – | – | – | –
CCCS(=O)(=O)Nc1ccc(F)c(C(=O)Nc2cnc3[nH]cnc3c2)c1F | – | – | – | 2.4 | > 3 | – | – | – | – | 0.061 | –
CCCS(=O)(=O)Nc1ccc(F)c(C(=O)Nc2cnc3[nH]nc(N(C)C)c3c2)c1F | 0.092 | 290 (≈ 661 µM) | 450 (≈ 1030 µM) | 0.04 | 0.65 | 1.09 | – | – | – | 0.0082 | –
CCCS(=O)(=O)Nc1ccc(Cl)c(C(=O)Nc2cnc3[nH]ncc3c2)c1F | 0.029 | 15 (≈ 36.4 µM) | 48 (≈ 117 µM) | 0.056 | 0.56 | 147 | 67 | 0.138 | 0.17 | 0.0063 | –
CCCS(=O)(=O)Nc1ccc(F)c(C(=O)c2c[nH]c3ncc(-c4ccc(Cl)cc4)cc23)c1F [VEMURAFENIB] | – | – | – | – | – | – | – | – | – | – | EC50 (COLO 205 [7]): 0.24 µM
